Assay outcomes deposited in PubChem BioAssay by several laboratories.
An excerpt weighted towards active compounds, which were near 6.4% of everything screened.
H69AR inhibit = blocks growth of human H69AR lung tumor cells. H69AR lung tumor viability, ATP luminescence, 72 h; stronger effect = lower value. viability, % at 10 µM. 85,000 tested, 6% active. AID 598;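 active means viability at or below 40%; inactive means viability above 40%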;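 further: multidrug resistant small cell line overexpressing MRP-1 efflux transporter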
HUVEC prolif 384 = blocks proliferation of human endothelial cells; HUVEC proliferation, CellTiter-Glo luminescence, 72 h; stronger effect = lower value; 86,000 tested, 1.1% active; viability, % at 10 µM (by protocol);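 active means viability at or below 30%; inactive means viability above 30%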
Jurkat viability = cytotoxicity toward Jurkat cells. AID 463. Jurkat E6.1 viability, ATP luminescence, 48 h. inhibition, % at 4 µM. 56,000 tested, 1.2% active;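 active means inhibition above the mean inhibition of all tested compounds plus 3 SD, cut at about 28% in these data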
Fibroblast inh = blocks proliferation of human lung fibroblasts; LL 47 human lung fibroblast viability, ATP luminescence; stronger effect = lower value; viability, % at 10 µM; 85,000 tested, 1.1% active;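 active means viability at or below 50% in the single dose screen; inactive means viability above 50%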;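 further: compound exposure lasted 72 h before the ATP readout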
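test system = LL 47 human lung fibroblasts | amount = 1,150 fibroblasts seeded per well | medium = 15% FBS in IMEM | times = overnight cell rest, 72 h compound treatment at 37 °C | measured by = CellTiter-Glo luminescence measuring cellular ATP | read-out = viability percentage against median untreated-cell control | benchmarks = cell-only wells, no compound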
Each line names hits and unclear results; the compound was inactive in the other large screens.

CCn1c2ccccc2c2cc(NC(=O)C3CCN(S(=O)(=O)c4cccs4)CC3)ccc21	H69AR inhibit 21 (no result: Jurkat viability)
CCCOC(=O)C1=C(C)NC2=C(C(=O)CCC2)C1c1cccs1 (configuration not stated)	none
COc1ccc(C2c3c(ncn(CCN4CCOCC4)c3=N)Oc3ccc4ccccc4c32)cc1 (configuration not stated)	H69AR inhibit 1.3, HUVEC prolif 384 29 (no result: Jurkat viability)
O=C1c2ccccc2C(=O)N1Cc1nc2ccccc2c(=O)n1Cc1ccco1	none
CCCCNC(=O)c1sc(=S)n2c1[nH]c(=O)c1ccccc12	H69AR inhibit 26.3
O=C(O)CCc1cc(I)c(Oc2ccc(O)c(I)c2)c(I)c1	none (no result: Jurkat viability)
O=c1c2ccccc2nc2ccc(NCc3ccco3)nn12	H69AR inhibit 39.2
Cc1cc(NC(=O)COC(=O)[C@H](C)NC(=O)c2ccccc2)no1	none (no result: Jurkat viability)
Cc1[nH]c2ccc(-c3nnc(SCC(=O)c4ccc(F)cc4)o3)cc2c1C	H69AR inhibit 25.9
CC1(C)C(c2ccccn2)=[N+]([O-])C(C)(C)N1O	none
COc1ccc(-c2nc(N)ncc2Oc2ccccc2Br)c(O)c1	H69AR inhibit 38.2
COc1ccc(OC)c(Nc2cc(C)nc3ccccc23)c1	none
CCCOC(=O)CSC1=C(C#N)C(c2ccc3c(c2)OCO3)CC(=O)N1 (configuration not stated)	H69AR inhibit 23.2 (no result: Jurkat viability)
Clc1cnc(N/N=C/c2cccs2)c(Cl)c1	Fibroblast inh 48.5 (no result: Jurkat viability)
COC(=O)C(CC(=O)c1ccc(Br)cc1)n1ccnc1 (configuration not stated)	Fibroblast inh 28
Cc1cc2cc(CN(Cc3ccco3)C(=O)C3CCCCC3)c(=O)[nH]c2cc1C	H69AR inhibit 16
CC(C)COC(=O)c1cccc2c1-c1ccccc1/C2=N\O	none (no result: Jurkat viability)
COc1ccc(S(=O)(=O)N(C)CC(=O)N2CCN(Cc3ccccc3)CC2)cc1C	none (no result: Jurkat viability)
COc1ccc(-c2nc(C)ncc2-c2csc(C)n2)c(O)c1	none (no result: Jurkat viability)
CCN(CC)c1ccc(-c2nn3c(-c4n[nH]c5c4CCC5)nnc3s2)cc1	H69AR inhibit 21.7, Jurkat viability 97.2, Fibroblast inh 44.7
Cn1c(=O)[nH]c(=O)c2c1nc(SCC(=O)Nc1ccccc1)n2Cc1ccccc1	none
Cc1ccc(/C=N/Nc2ncc(Cl)cc2Cl)s1	Fibroblast inh 47.5 (no result: Jurkat viability)
O=C(NS(=O)(=O)c1ccccc1)c1ccccc1F	none
Cc1ccc(C)c(N2CCN(CC3CC=CCC3)CC2)c1 (configuration not stated)	none (no result: Jurkat viability)
COc1ccc(-c2nc3c(c(=O)n(C)c(=O)n3C)n2CC2CC(c3ccccc3)=NO2)cc1OC (configuration not stated)	H69AR inhibit 6.3
c1ccc2[nH]c(CN3CCOCC3)nc2c1	none (no result: Jurkat viability)
Cc1ccc(NC(=O)c2c(-c3c(F)cccc3Cl)noc2C)cc1F	none
COc1cc(Cl)ccc1NC(=O)COc1ccccc1C(=O)N1CCN(c2ccc(O)cc2)CC1	none
CC(C)NC(=O)CC(c1ccccc1)c1cc(Br)ccc1O (configuration not stated)	none (no result: Jurkat viability)
Cc1ccc2[nH]c3c(N4CCCCCC4)ncnc3c2c1	HUVEC prolif 384 32.2 (no result: Jurkat viability)
Cc1ccc(S(=O)(=O)Nc2nc3ccccc3nc2NCc2ccco2)cc1	H69AR inhibit 36
CCCCCCNC(=O)CC(c1ccccc1)c1cc(Br)ccc1O (configuration not stated)	HUVEC prolif 384 11.4 (no result: Jurkat viability)
COc1cccc(OC)c1OCCN(C)C	none (no result: Jurkat viability)
COc1ccc(NC(=S)NCc2ccco2)c(OC)c1	none (no result: Jurkat viability)
Oc1c(C=Nc2cccc3cccnc23)sc2ccccc12	H69AR inhibit 17, HUVEC prolif 384 4.2, Fibroblast inh 42 (no result: Jurkat viability)
C=C(C)COc1ccc(-c2n[nH]c(C)c2Oc2ccccc2OC)c(O)c1	H69AR inhibit 7.2, HUVEC prolif 384 29
COc1ccc(-c2cn3c(C)c(C(=O)Nc4ccncc4)sc3n2)cc1	none
COCCN(CCOC)C(=O)c1sc2nc(-c3ccccc3)cn2c1C	none
CC(C)(C)n1nnnc1CN1CCN(C(c2ccccc2)c2ccccc2)CC1	none (no result: Jurkat viability)
CCCC1=C(C(=O)OCC)C(c2cccs2)C(C#N)=C(N)O1 (configuration not stated)	none (no result: Jurkat viability)
CCC(C)NC(=O)c1c(N)n(/N=C/c2cccnc2)c2nc3ccccc3nc12 (configuration not stated)	HUVEC prolif 384 3.4
CCC(C)NC(=O)CSc1nnc(-c2cc(-c3cccs3)nc3ccccc23)o1 (configuration not stated)	none (no result: Jurkat viability)
O=C(c1cnc2n(c1=O)CCS2)N1CCN(c2ccc([N+](=O)[O-])cc2)CC1	none (no result: Jurkat viability)
O=C(COc1ccc(-c2ccccc2)cc1)N1CCN(S(=O)(=O)Cc2ccccc2)CC1	H69AR inhibit 26.3 (no result: Jurkat viability)
CC(C)c1ccc(C(=O)CSc2n[nH]c(-c3ccncc3)n2)cc1	H69AR inhibit 31.1 (no result: Jurkat viability)
Cn1cc(CN2CCc3ccccc3C2)c2ccccc21	none (no result: Jurkat viability)
N#C/C(=C\c1ccc(N2CCOCC2)o1)c1nc2ccccc2[nH]1	H69AR inhibit 19.6 (no result: Jurkat viability)
Cc1ccc(S(=O)(=O)N2CCC(n3nnc4cc(C)ccc43)CC2)cc1	none (no result: Jurkat viability)
COc1ccc(-c2c3c(=O)n(C)c(=O)n(C)c3cn2C2CCCCC2)cc1	H69AR inhibit 20
O=C(c1ccco1)N(Cc1cc2ccccc2[nH]c1=O)C1CCCCC1	none
Cc1cc(C)n(Cc2ccccc2F)c(=O)c1C#N	none
c1ccc(N2CCN(c3ncnc4scc(-c5cccs5)c34)CC2)cc1	none
O=c1c(/C=C(\O)c2ccccc2)nc2ccccc2n1-c1ccccc1	H69AR inhibit 38.8 (no result: Jurkat viability)
O=C(Cn1c(SCC(=O)N2CCc3ccccc32)nc2ccccc21)NC1CCCC1	H69AR inhibit 28.6 (no result: Jurkat viability)
O=C(CSc1nc2ccccc2[nH]1)Nc1ccccc1N1CCOCC1	none
CSc1nc(N)nc(SC2C=CCCC2)c1C#N (configuration not stated)	none
CCC12CN(S(=O)(=O)c3ccc(C)cc3)CC(CC)(CN(S(=O)(=O)c3ccc(C)cc3)C1)C2=O	none (no result: Jurkat viability)
O=C(Nc1ccccc1)Nc1ccc(S(=O)(=O)N2CCCCC2)cc1	H69AR inhibit 12.8
Cc1ccc(C2C(C#N)=C(N)Oc3n[nH]c(C)c32)cc1 (configuration not stated)	none
CC(=O)N1CCCc2cc(S(=O)(=O)N3CCC(C)CC3)ccc21	none (no result: Jurkat viability)
O=C(O)C1CCN(c2nc(-c3ccccc3)nc3c2oc2ccccc23)CC1	H69AR inhibit 19
COc1cc(OC)cc(C(=O)N2c3ccc(F)cc3CCC2C)c1 (configuration not stated)	none
Cc1cccc(NC(=O)C2CC(=O)n3cnnc3S2)c1 (configuration not stated)	none (no result: Jurkat viability)
COc1cc(C2Nc3ccccc3C(=O)N2c2ccccc2OC)ccc1O (configuration not stated)	none
C1CCC(c2nn3c(-c4n[nH]c5c4CCC5)nnc3s2)CC1	none
Cc1occc1-c1nnc2sc(-c3ccc(-c4ccc(Cl)cc4)o3)nn12	none (no result: H69AR inhibit, HUVEC prolif 384, Fibroblast inh)
CCc1ccc(OCc2nnc(NC(=O)c3cccs3)s2)cc1	none (no result: Jurkat viability)
COc1ccc(OC)c(Nc2cc(-c3ccccc3)nc(N)n2)c1	H69AR inhibit 25.1, Jurkat viability 97.7
COc1cccc(Nc2nc(NCC3CCCO3)c3ccccc3n2)c1 (configuration not stated)	Fibroblast inh 22.7 (no result: Jurkat viability)
N#CC(C#N)=c1ccc2c(c1)NC1(CCCCC1)N=2	H69AR inhibit 1.1, HUVEC prolif 384 28.2, Jurkat viability 42.4, Fibroblast inh 7.4
